ChEMBL document CHEMBL2429741 (J Med Chem, 2013)

How the values were obtained:
[1] = molecular target: T1, 1-deoxy-D-xylulose 5-phosphate reductoisomerase (Mycobacterium tuberculosis, UniProt P9WNS1); test: Inhibition of Mycobacterium tuberculosis IspC by photometric assay
T1 sequence (P9WNS1 whole entry): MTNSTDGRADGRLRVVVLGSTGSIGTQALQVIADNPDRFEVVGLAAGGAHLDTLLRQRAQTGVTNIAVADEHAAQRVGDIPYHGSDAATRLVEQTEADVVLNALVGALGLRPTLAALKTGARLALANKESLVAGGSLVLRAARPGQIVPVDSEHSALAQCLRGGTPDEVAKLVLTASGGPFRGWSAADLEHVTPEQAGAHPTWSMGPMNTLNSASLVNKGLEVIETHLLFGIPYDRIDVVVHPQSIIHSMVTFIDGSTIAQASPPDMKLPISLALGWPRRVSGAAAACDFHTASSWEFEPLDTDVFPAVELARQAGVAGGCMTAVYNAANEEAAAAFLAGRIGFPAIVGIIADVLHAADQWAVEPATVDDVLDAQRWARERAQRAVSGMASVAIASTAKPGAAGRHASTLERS
Summary of the method: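 Photometric NADPH-consumption assay at pH 7.6 (Tris) with 5 mM MgCl2, 5 mM DTT, 0.5 mM NADPH and 0.02 U IspC. Inhibitor 1:3 series covered about 200–0.003 μM. Started with 1-deoxy-D-xylulose 5-phosphate (0.5–5.0 mM final); A340 read at room temperature.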

[2] = Inhibition of Plasmodium falciparum IspC expressed in recombinant Escherichia coli M15 by photometric assay
Summary of the method: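 His-tagged enzyme from E. coli M15 pREP4 pQEIspCplasart20, induced with 1 mM IPTG overnight at 30 °C, Ni-imidazole purified, about 95% pure. Inhibitor 1:3 over about 200–0.003 μM. DXP start, final 0.5–5.0 mM. 340 nm, room temperature. Nonlinear-regression IC50, ≥8 points.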

[3] = Inhibition of Escherichia coli IspC by photometric assay
Summary of the method: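 NADPH-coupled photometric read at 340 nm, room temperature. Inhibitor 1:3 dilutions over about 200–0.003 μM. Started with 1-deoxy-D-xylulose 5-phosphate, final 0.5–5.0 mM. IC50 from nonlinear regression of ≥8 points, mean ± SD; generally 2–3 independent determinations.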

Plasmodium falciparum [4] = test: Antimicrobial activity against chloroquine-resistant blood stage forms of Plasmodium falciparum Dd2 after 3 days by HRP2-based ELISA; type: functional, organism-based; conditions: Dd2, 72 h
Summary of the method: (§1)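 Sorbitol-synchronized ring-stage parasites (0.05% parasitemia, 1.5% hematocrit, O Rh+ erythrocytes) in RPMI 1640/HEPES/glutamine/gentamycin/0.5% Albumax, 37 °C, 5% CO2, 5% O2. Added to plates precoated with 3-fold compound dilutions from DMSO stocks; 3-day incubation; plates freeze-thawed twice; HRP2 ELISA. Chloroquine control each run. IC50 from nonlinear regression of log concentration-response; mean of two independent duplicate determinations.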

Plasmodium falciparum [5] = test: Antimicrobial activity against chloroquine-sensitive blood stage forms of Plasmodium falciparum 3D7 after 3 days by HRP2-based ELISA; type: functional, organism-based; conditions: 3D7, 72 h; summary of the method: as §1

| SMILES | IC50 [1] [nM] | IC50 [2] [nM] | IC50 [3] [nM] | IC50 (Plasmodium falciparum [4]) [nM] | IC50 (Plasmodium falciparum [5]) [nM] | Ki [2] [nM] |
| --- | --- | --- | --- | --- | --- | --- |
| CN(O)C(=O)COC(c1ccc(Cl)c(Cl)c1)P(=O)(O)O (stereo unspecified) | 1600 | 14 | 200 |  |  |  |
| CN(O)C(=O)CSC(c1ccccc1)P(=O)(O)O (racemic) | 280 | 24 | 8.2 | 75 | 30 | 4.4 |
| CN(O)C(=O)COC(c1ccccc1)P(=O)(O)O (stereo unspecified) | 16000 | 37 | 940 |  |  |  |
| CN(O)C(=O)CCC(c1ccc(Cl)c(Cl)c1)P(=O)(O)O (stereo unspecified) | 280 | 2.8 | 208 |  |  |  |
| CN(O)C(=O)CCC(c1ccc(F)c(F)c1)P(=O)(O)O (stereo unspecified) | 770 | 3.4 | 117 | 40 | 122 |  |
| CN(O)C(=O)CS[C@H](c1ccccc1)P(=O)(O)O | 83000 | 12000 | 4000 |  |  | 2200 |
| O=C(CSC(c1ccc(F)c(F)c1)P(=O)(O)O)NO (racemic) | 1700 | 15 | 77 | 330 | 160 |  |
| CN(O)C(=O)CSC(c1cccc2ccccc12)P(=O)(O)O (racemic) | 550 | 9.8 | 140 | 510 | 380 |  |
| CN(O)C(=O)CCC(c1cccc2ccccc12)P(=O)(O)O (stereo unspecified) | 13000 | 9.4 | 3830 |  |  |  |
| Cc1ccc(C(OCC(=O)N(C)O)P(=O)(O)O)cc1 (stereo unspecified) | 4000 | 25 | 320 |  |  |  |
| Cc1ccc(C(SCC(=O)N(C)O)P(=O)(O)O)cc1 (racemic) | 110 | 18 | 33 | 95 | 111 |  |
| CN(O)C(=O)CSC(c1ccc(Cl)c(Cl)c1)P(=O)(O)O (racemic) | 9.2 | 4.5 | 5.9 | 85 | 91 |  |
| CN(O)C(=O)COC(c1ccc(F)c(F)c1)P(=O)(O)O (stereo unspecified) | 4600 | 12 | 240 |  |  |  |
| O=C(CCC(c1ccc(F)c(F)c1)P(=O)(O)O)NO (stereo unspecified) | 3400 | 3.9 | 178 | 65 | 75 |  |
| O=CN(O)CCCP(=O)(O)O [FOSMIDOMYCIN] |  |  | 221 |  |  |  |
| CN(O)C(=O)COC(c1cccc2ccccc12)P(=O)(O)O (stereo unspecified) | 15000 | 39 | 4600 |  |  |  |
| CN(O)C(=O)CCC(c1ccccc1)P(=O)(O)O (stereo unspecified) | 2000 | 3.1 | 243 | 74 | 90 |  |
| O=C(COC(c1ccccc1)P(=O)(O)O)NO (stereo unspecified) | 466000 | 1500 | 20000 |  |  |  |
| O=C(COC(c1ccc(F)c(F)c1)P(=O)(O)O)NO (stereo unspecified) | > 500000 | 3900 | 49000 |  | > 50000 |  |
| O=C(CSC(c1ccccc1)P(=O)(O)O)NO (racemic) | 15000 | 110 | 600 | 3770 | 2900 |  |
| O=C(CCC(c1ccccc1)P(=O)(O)O)NO (stereo unspecified) | 14000 | 12 | 592 | 570 | 400 |  |
| CN(O)C(=O)CS[C@@H](c1ccccc1)P(=O)(O)O | 120 | 9.4 | 5.1 |  |  | 1.7 |
| Cc1ccc(C(CCC(=O)N(C)O)P(=O)(O)O)cc1 (stereo unspecified) | 1800 | 14 | 286 |  |  |  |
| O=C(CSC(c1ccc(Cl)c(Cl)c1)P(=O)(O)O)NO (racemic) | 720 | 200 | 44 | 870 | 540 |  |
| CN(O)C(=O)CSC(c1ccc(F)c(F)c1)P(=O)(O)O (racemic) | 42 | 14 | 8.5 | 88 | 111 |  |
